# Laboratory results: ChEMBL document CHEMBL5346935, “Novel O-benzylcinnamic acid derivative L26 treats acute lung injury in mice by MD-2” (Eur J Med Chem, 2023)
# The source made the active and inactive calls. The calls are words filed in the database; no cut-off is given here.
# Assays:
# [1] = (§1) Antiinflammatory activity in LPS-induced HEK-Blue hTLR4 cells assessed as reduction in alkaline phosphatase activity at 10 uM pretreated with compound for 0.5 hr followed by LPS induction and measured after 24 hrs; assay type: functional, Homo sapiens; parameters: scale not given: the % may be the effect or the level left; settings: time 24.5 hrs
# Method in brief: (§2)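 HEK-Blue-TLR4 cells (2×10^4/well, DMEM with 10% FBS) were grown for 24 h, then pretreated with compound or DMSO for 0.5 h. LPS was added at 0.5 µg/mL for 24 h. Supernatant ALP activity was read at 405 nm with a kit. Values are mean ± SEM of three independent experiments.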
# [2] = tested on: HEK-Blue hTLR4; experiment: as §1; assay type: functional; settings: Homo sapiens, time 24.5 hrs; method in brief: as §2
# [3] = tested on: Mus musculus; experiment: In vivo Inhibition of NF-kappaB signalling pathway in mouse C57BL/6 lung assessed as upregulation of IkappaBalpha protein expression at 5 mg/kg, po measured for 6 hrs by Western blot analysis; assay type: functional, organism-based
# Method in brief: (§3)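 In the C57BL/6 ALI model (5 mg/kg oral every 12 h for 36 h, then intratracheal LPS 5 mg/kg, sacrifice at 6 h), lung tissue was lysed in RIPA buffer with PMSF and protein was quantified by Bradford. Samples were run on 10% SDS-PAGE and immunoblotted for p65, phospho-p65 and IκB, with GAPDH as reference.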
# [4] = Half life in Sprague-Dawley rat at 10 mg/kg, po measured at 5 to 24 hrs by UPLC-MS/MS analysis; assay type: ADME, organism-based; settings: in vivo, time 5-24 hrs
# Method in brief: (§4)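 Male SD rats (200 g ± 20 g, n = 6) were dosed orally by gavage at 10 mg/kg, suspended in CMC-Na with DMSO (<0.1%). Tail-vein blood was drawn at 5 min, 15 min, 30 min, 1, 2, 4, 6, 9, 12 and 24 h and centrifuged. Plasma supernatant was precipitated with an equal volume of acetonitrile and run on UPLC-MS/MS. Parameters came from a non-compartmental fit.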
# [5] = Cmax in Sprague-Dawley rat at 10 mg/kg, po measured at 5 to 24 hrs by UPLC-MS/MS analysis; assay type: ADME, organism-based; parameters: dose 10 mg/kg, time 5-24 hrs, route po; settings: in vivo; method in brief: as §4
# [6] = Acute toxicity in ICR mouse assessed as pathological changes in spleen at 1000 to 1500 mg/kg, IG measured after 10 days by H and E staining method; assay type: organism-based; settings: in vivo, po, 240 h, dose 1000-1500 mg/kg, time 10 day
# Method in brief: (§5)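 ICR mice (27 g ± 1 g; n = 24 total) given a single oral gavage dose on day 1 in CMC-Na with DMSO (<0.1%), dosing solution 50 mg/mL. Untreated mice served as controls. After 10 days, mice were sacrificed under general anaesthesia. Heart, liver, lung, spleen and kidney were harvested for H&E pathology.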
# [7] = Acute toxicity in ICR mouse assessed as pathological changes in heart at 1000 to 1500 mg/kg, IG measured after 10 days by H and E staining method; assay type: organism-based; settings: in vivo, po, 240 h, dose 1000-1500 mg/kg, time 10 day; method in brief: as §5
# [8] = tested on: Mus musculus; experiment: Antiinflammatory activity in LPS-induced C57BL/6 mouse acute lung injury model assessed as decrease in […] TNF-alpha mRNA expression level at 5 mg/kg, po administered every 12 hrs for 36 hrs followed by LPS-induction for 12 hrs and measured at 6 hrs post LPS challenge by q-RTPCR analysis; assay type: functional, organism-based; settings: time 54.0 hrs
# Method in brief: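 C57BL/6 mice (8 per group) were gavaged with 5 mg/kg in 0.5% CMC-Na every 12 h for 36 h. LPS (5 mg/kg) was instilled intratracheally 12 h after the last dose. Mice were euthanized 6 h later and lung TNF-α mRNA was measured by real-time qRT-PCR.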
# [9] = tested on: Mus musculus; experiment: In vivo Inhibition of NF-kappaB signalling pathway in mouse C57BL/6 lung assessed as decrease in phosphorylated p65 level at 5 mg/kg, po measured for 6 hrs by Western blot analysis; assay type: functional, organism-based; method in brief: as §3
# [10] = Acute toxicity in ICR mouse assessed as pathological changes in lung at 1000 to 1500 mg/kg, IG measured after 10 days by H and E staining method; assay type: organism-based; settings: in vivo, po, 240 h, dose 1000-1500 mg/kg, time 10 day; method in brief: as §5
# [11] = Toxicity in C57BL/6 mouse assessed as histopathological changes in lung at 5 mg/kg, po measured at 6 hrs by H and E staining analysis; assay type: organism-based; settings: in vivo
# Method in brief: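 Lungs from C57BL/6 mice given 5 mg/kg orally every 12 h for 36 h, then intratracheal LPS 5 mg/kg and sacrificed 6 h later, were fixed in 4% PFA, paraffin-embedded and stained with H&E.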
# [12] = AUC (0 to t) in Sprague-Dawley rat at 10 mg/kg, po measured at 5 to 24 hrs by UPLC-MS/MS analysis; assay type: ADME, organism-based; parameters: dose 10 mg/kg, time upper 24 hrs, time lower 5 hrs, route po; settings: in vivo; method in brief: as §4
# [13] = organism: Homo sapiens; experiment: Binding affinity to human recombinant MD-2 assessed as reduction in binding of LPS to MD-2 at 1 uM by ELISA analysis
# [14] = tested on: Mus musculus; experiment: Antiinflammatory activity in LPS-induced C57BL/6 mouse acute lung injury model assessed as decrease in total protein level at 5 mg/kg, po administered every 12 hrs for 36 hrs followed by LPS-induction for 12 hrs and measured at 6 hrs post LPS challenge; assay type: functional, organism-based; settings: time 54.0 hrs
# Method in brief: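 Same C57BL/6 regimen: 5 mg/kg oral in 0.5% CMC-Na every 12 h for 36 h, then intratracheal LPS 5 mg/kg 12 h later, with sacrifice at 6 h. BALF was collected by rinsing the left lung with saline 4 times and centrifuged (1000 rpm, 4 °C, 10 min). Supernatant protein was measured by BCA assay.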
# [15] = tested on: RAW264.7; experiment: Binding affinity to MD-2 in mouse RAW264.7 cells assessed as reduction in LPS/MD-2/TLR4 polymers formation incubated for 12 hrs by immunoprecipitation assay; assay type: cell-based
# [16] = tested on: Mus musculus; experiment: Antiinflammatory activity in LPS-induced C57BL/6 mouse acute lung injury model assessed as decrease in BALF ALP level at 5 mg/kg, po administered every 12 hrs for 36 hrs followed by LPS-induction for 12 hrs and measured at 6 hrs post LPS challenge by ELISA analysis; settings: time 54.0 hrs
# [17] = Tmax in Sprague-Dawley rat at 10 mg/kg, po measured at 5 to 24 hrs by UPLC-MS/MS analysis; assay type: ADME, organism-based; settings: in vivo, time 5-24 hrs; method in brief: as §4
# [18] = tested on: RAW264.7; experiment: Antiinflammatory activity in LPS-induced mouse RAW264.7 cells assessed as decrease in LPS-induced TNF-alpha secretion pretreated for 30 mins followed by LPS-induction and measured after 24 hrs by ELISA analysis; assay type: functional, cell-based
# Method in brief: (§6)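 RAW 264.7 macrophages were pretreated for 30 min with 1–10 µM compound or DMSO vehicle, then stimulated with LPS (0.5 µg/mL). After 24 h, supernatant IL-6 and TNF-α were measured by ELISA. Results are mean ± SEM of triplicates, expressed as percent of the LPS group, with Student's t-test.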
# [19] = Acute toxicity in ICR mouse assessed as pathological changes in liver at 1000 to 1500 mg/kg, IG measured after 10 days by H and E staining method; assay type: organism-based; settings: in vivo, po, 240 h, dose 1000-1500 mg/kg, time 10 day; method in brief: as §5
# [20] = tested on: RAW264.7; experiment: Antiinflammatory activity in LPS-induced mouse RAW264.7 cells assessed as decrease in LPS-induced IL-6 secretion pretreated for 30 mins followed by LPS-induction and measured after 24 hrs by ELISA analysis; assay type: functional, cell-based; method in brief: as §6
# [21] = AUC (0 to infinity) in Sprague-Dawley rat at 10 mg/kg, po measured at 5 to 24 hrs by UPLC-MS/MS analysis; assay type: ADME, organism-based; parameters: time lower 5 hrs, dose 10 mg/kg, time upper 24 hrs, route po; settings: in vivo; method in brief: as §4
# [22] = Acute toxicity in ICR mouse assessed as pathological changes in kidney at 1000 to 1500 mg/kg, IG measured after 10 days by H and E staining method; assay type: organism-based; settings: in vivo, po, 240 h, dose 1000-1500 mg/kg, time 10 day; method in brief: as §5
smiles,measurement,setting,value
O=C(/C=C/c1ccc(OCc2cccc(F)c2)cc1)Nc1nc2ccccc2s1,Activity,[1],19%
O=C(/C=C/c1ccc(OCc2c(Cl)cccc2Cl)cc1)Nc1nc2ccccc2s1,Activity,[1],11.99%
O=C(/C=C/c1ccc(OCc2ccc(F)cc2)cc1)Nc1nc2ccccc2s1,Activity,[1],12.84%
Cc1cccc(COc2ccc(/C=C/C(=O)Nc3nc4ccccc4s3)cc2)c1,Activity,[1],9.26%
COc1cccc(COc2ccc(/C=C/C(=O)Nc3nccs3)cc2)c1,Activity,[2],inactive
COc1cccc(COc2ccc(/C=C/C(=O)Nc3nc4ccccc4[nH]3)cc2)c1,Activity,[3],Active
same,half-life,[4],4.25 h
same,Cmax,[5],163 ng/mL
same,Activity,[6],Non-Toxic
same,Activity,[7],Non-Toxic
same,Activity,[8],Active
same,inhibition,[9],Active
same,Activity,[10],Non-Toxic
same,Activity,[11],Non-Toxic
same,AUC(0-t),[12],462 ng·h/mL
same,Activity,[13],Active
same,Activity,[14],Active
same,Activity,[1],64.3%
same,Activity,[15],Active
same,Activity,[16],Active
same,Tmax,[17],3.5 h
same,IC50,[18],8.41 µM
same,Activity,"[18]; dose 1-10 µM, time 24.5 hrs",Dose-Dependent Effect
same,Activity,[19],Non-Toxic
same,IC50,[20],2.58 µM
same,Activity,"[20]; dose 1-10 µM, time 24.5 hrs",Dose-Dependent Effect
same,AUC(0-inf),[21],465 ng·h/mL
same,Activity,[22],Non-Toxic
Cc1cccc(COc2ccc(/C=C/C(=O)Nc3nccs3)cc2)c1,Activity,[1],2.28%
O=C(/C=C/c1ccc(OCc2cccc(F)c2)cc1)Nc1nc2ccccc2[nH]1,Activity,[1],55.45%
Cc1ccc(COc2ccc(/C=C/C(=O)Nc3nc4ccccc4s3)cc2)cc1,Activity,[2],inactive
O=C(/C=C/c1ccc(OCc2ccc3ccccc3c2)cc1)Nc1nc2ccccc2[nH]1,Activity,[1],9.07%
O=C(/C=C/c1ccc(OCc2cccc(Cl)c2)cc1)Nc1nccs1,Activity,[2],inactive
O=C(/C=C/c1ccc(OCc2cccc(Cl)c2)cc1)Nc1nc2ccccc2[nH]1,Activity,[1],41.13%
Cc1ccc(COc2ccc(/C=C/C(=O)Nc3nc4ccccc4[nH]3)cc2)cc1,Activity,[1],43.08%
O=C(/C=C/c1ccc(OCc2ccc(F)cc2)cc1)Nc1nccs1,Activity,[1],12.05%
O=C(O)/C=C/c1ccccc1 [CINNAMIC ACID],Activity,[1],9.51%
Cc1ccc(COc2ccc(/C=C/C(=O)Nc3nccs3)cc2)cc1,Activity,[1],15.31%
O=C(/C=C/c1ccc(OCc2cccc(Cl)c2)cc1)Nc1nc2ccccc2s1,Activity,[2],inactive
COc1ccc(COc2ccc(/C=C/C(=O)Nc3nccs3)cc2)cc1,Activity,[2],inactive
O=C(/C=C/c1ccc(OCc2cccc(F)c2)cc1)Nc1nccs1,Activity,[1],7.66%
O=C(/C=C/c1ccc(OCc2c(Cl)cccc2Cl)cc1)Nc1nc2ccccc2[nH]1,Activity,[1],19.64%
COc1ccc(COc2ccc(/C=C/C(=O)Nc3nc4ccccc4s3)cc2)cc1,Activity,[1],16.39%
CC(C)c1ccc(COc2ccc(/C=C/C(=O)Nc3nc4ccccc4s3)cc2)cc1,Activity,[1],14.04%
O=C(/C=C/c1ccc(OCc2ccc3ccccc3c2)cc1)Nc1nc2ccccc2s1,Activity,[1],14.17%
O=C(/C=C/c1ccc(OCc2c(Cl)cccc2Cl)cc1)Nc1nccs1,Activity,[1],8.16%
CC(C)c1ccc(COc2ccc(/C=C/C(=O)Nc3nccs3)cc2)cc1,Activity,[2],inactive
O=C(/C=C/c1ccc(OCc2ccc3ccccc3c2)cc1)Nc1nccs1,Activity,[1],3.63%
COc1cccc(COc2ccc(/C=C/C(=O)Nc3nc4ccccc4s3)cc2)c1,Activity,[1],14.12%
O=C(/C=C/c1ccc(OCc2ccc(F)cc2)cc1)Nc1nc2ccccc2[nH]1,Activity,[1],29.65%
